Test results published in paper PMC2910240 (Neuroscience letters, 2010).
Like-named read-outs stand apart in the source and are kept apart here.

Key:
[1] = biological target: human cloned 5-HT7 receptor; conditions: cited from earlier work
human cloned 5-HT1A = conditions: cited from earlier work
h5-HT1A = biological target: T1, h5-HT1A (Homo sapiens, UniProt P08908); experiment: Competition radioligand binding
T1 sequence (P08908 1-422): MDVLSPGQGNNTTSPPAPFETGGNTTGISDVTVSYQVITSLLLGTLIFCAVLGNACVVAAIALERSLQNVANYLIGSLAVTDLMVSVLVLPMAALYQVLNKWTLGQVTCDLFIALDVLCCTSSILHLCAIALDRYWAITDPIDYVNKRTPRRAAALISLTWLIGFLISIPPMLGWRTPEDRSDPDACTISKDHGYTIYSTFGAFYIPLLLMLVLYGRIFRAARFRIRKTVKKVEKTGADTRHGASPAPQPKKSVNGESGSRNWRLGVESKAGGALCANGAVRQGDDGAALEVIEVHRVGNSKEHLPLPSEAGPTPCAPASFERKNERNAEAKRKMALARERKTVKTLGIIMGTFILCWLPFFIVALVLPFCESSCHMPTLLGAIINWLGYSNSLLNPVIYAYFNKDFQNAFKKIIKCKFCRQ

5-HT7^−/− mice = experiment: Body temperature regulation in 5-HT7-/- mice; format: in vivo, mouse
h5-ht1E = h5-ht1E (Homo sapiens, UniProt P28566); experiment: Competition radioligand binding; conditions: for Ki: 3 nM [3H]5-HT
h5-ht1E, sequence (P28566 whole entry): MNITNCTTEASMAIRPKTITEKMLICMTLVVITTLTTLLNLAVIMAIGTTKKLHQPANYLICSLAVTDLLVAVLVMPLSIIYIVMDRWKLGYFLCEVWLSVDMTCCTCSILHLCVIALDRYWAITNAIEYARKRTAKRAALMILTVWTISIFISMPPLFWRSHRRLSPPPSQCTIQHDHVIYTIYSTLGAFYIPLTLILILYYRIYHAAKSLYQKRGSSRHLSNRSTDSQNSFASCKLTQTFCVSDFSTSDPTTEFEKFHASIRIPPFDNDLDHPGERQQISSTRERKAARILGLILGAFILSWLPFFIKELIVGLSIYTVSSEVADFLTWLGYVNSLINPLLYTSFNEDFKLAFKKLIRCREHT

5-HT7^+/+ mice = experiment: Body temperature regulation in 5-HT7+/+ mice; format: in vivo, mouse
h5-HT2A = h5-HT2A (Homo sapiens, UniProt P28223); format: binding; conditions: 0.5 nM [3H]ketanserin; mean ± S.E.M.
h5-HT2A, sequence (P28223 whole entry): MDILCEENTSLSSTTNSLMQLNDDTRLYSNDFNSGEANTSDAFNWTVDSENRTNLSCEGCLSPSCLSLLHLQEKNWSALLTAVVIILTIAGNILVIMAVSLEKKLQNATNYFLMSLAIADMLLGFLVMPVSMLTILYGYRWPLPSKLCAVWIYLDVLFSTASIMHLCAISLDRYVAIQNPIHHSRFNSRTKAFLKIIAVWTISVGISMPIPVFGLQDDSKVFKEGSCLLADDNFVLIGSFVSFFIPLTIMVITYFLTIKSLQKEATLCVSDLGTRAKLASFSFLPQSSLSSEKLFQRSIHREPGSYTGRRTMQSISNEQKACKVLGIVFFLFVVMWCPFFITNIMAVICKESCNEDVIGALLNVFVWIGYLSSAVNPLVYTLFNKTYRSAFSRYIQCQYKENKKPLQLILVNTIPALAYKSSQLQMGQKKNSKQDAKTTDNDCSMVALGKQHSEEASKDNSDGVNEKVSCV

mice = experiment: Observation of visible adverse effects in mice; format: in vivo, mouse; conditions: i.p. doses of the body temperature study
h5-HT1B = h5-HT1B (Homo sapiens, UniProt P28222); experiment: Competition radioligand binding; conditions: 0.29 nM [3H]GR125743; mean ± S.E.M.
h5-HT1B, sequence (P28222 whole entry): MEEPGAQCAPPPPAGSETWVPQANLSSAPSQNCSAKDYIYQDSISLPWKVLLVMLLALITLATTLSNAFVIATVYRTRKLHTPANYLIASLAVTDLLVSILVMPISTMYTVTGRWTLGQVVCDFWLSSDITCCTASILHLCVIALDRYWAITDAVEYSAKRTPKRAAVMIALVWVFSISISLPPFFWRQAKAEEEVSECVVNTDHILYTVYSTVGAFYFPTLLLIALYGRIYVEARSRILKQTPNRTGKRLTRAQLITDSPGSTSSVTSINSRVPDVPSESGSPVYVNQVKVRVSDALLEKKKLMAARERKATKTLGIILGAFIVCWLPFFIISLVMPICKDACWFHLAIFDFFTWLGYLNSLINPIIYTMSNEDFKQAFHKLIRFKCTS

h5-HT3 = biological target: T2, h5-HT3 (Homo sapiens, UniProt P46098); experiment: Competition radioligand binding; conditions: for Ki: 0.29 nM [3H]LY278584, mean ± S.E.M.
T2 sequence (P46098 24-478): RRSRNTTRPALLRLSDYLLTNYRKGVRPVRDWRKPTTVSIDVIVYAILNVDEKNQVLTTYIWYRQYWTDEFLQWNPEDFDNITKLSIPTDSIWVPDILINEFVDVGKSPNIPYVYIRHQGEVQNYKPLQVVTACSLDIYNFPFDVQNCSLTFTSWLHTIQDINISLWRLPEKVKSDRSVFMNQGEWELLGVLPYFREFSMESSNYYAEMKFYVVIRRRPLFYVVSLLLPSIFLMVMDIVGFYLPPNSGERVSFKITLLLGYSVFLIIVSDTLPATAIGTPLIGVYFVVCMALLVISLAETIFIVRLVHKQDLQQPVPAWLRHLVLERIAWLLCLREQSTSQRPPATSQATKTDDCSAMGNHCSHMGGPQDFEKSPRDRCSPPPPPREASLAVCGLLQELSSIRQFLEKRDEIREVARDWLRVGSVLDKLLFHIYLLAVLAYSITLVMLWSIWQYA

5-HT7 receptor = conditions: cited from earlier work
hSERT = hSERT (Homo sapiens, UniProt P31645); experiment: Competition radioligand binding; conditions: 0.79 nM [3H]citalopram; mean ± S.E.M.
hSERT, sequence (P31645 whole entry): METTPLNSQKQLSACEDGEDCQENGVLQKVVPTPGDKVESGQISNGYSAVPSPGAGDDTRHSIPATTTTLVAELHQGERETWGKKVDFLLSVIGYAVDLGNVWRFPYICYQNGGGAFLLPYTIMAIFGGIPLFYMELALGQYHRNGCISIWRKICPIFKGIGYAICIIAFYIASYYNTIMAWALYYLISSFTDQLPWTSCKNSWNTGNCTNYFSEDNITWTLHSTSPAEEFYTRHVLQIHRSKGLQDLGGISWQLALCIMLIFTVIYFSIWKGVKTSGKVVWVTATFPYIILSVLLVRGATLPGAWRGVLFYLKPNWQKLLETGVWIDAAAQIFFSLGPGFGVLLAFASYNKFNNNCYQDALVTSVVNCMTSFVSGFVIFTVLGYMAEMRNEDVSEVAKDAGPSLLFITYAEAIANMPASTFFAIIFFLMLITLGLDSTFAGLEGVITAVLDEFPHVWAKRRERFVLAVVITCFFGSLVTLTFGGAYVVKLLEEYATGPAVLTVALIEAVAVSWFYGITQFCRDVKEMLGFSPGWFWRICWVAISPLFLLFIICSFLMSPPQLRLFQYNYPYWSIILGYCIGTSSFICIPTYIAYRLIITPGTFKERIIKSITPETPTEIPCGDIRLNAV

h5-HT1D = h5-HT1D (Homo sapiens, UniProt P28221); experiment: Competition radioligand binding; conditions: 1.4 nM [3H]5-CT; mean ± S.E.M.
h5-HT1D, sequence (P28221 whole entry): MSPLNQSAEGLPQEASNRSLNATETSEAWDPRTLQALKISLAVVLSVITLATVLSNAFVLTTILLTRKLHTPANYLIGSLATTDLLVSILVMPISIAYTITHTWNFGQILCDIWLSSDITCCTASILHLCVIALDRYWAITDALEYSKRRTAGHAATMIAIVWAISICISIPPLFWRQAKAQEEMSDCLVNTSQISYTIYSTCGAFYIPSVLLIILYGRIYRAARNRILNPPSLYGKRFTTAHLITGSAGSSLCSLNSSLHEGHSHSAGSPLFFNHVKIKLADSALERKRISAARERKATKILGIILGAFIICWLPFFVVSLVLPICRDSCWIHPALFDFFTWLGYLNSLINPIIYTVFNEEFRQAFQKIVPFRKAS

[2] = biological target: rat cloned 5-HT7 receptors; conditions: cited from earlier work
h5-HT6 = h5-HT6 (Homo sapiens, UniProt P50406); experiment: Competition radioligand binding; conditions: 0.97 nM [3H]LSD; mean ± S.E.M.
h5-HT6, sequence (P50406 whole entry): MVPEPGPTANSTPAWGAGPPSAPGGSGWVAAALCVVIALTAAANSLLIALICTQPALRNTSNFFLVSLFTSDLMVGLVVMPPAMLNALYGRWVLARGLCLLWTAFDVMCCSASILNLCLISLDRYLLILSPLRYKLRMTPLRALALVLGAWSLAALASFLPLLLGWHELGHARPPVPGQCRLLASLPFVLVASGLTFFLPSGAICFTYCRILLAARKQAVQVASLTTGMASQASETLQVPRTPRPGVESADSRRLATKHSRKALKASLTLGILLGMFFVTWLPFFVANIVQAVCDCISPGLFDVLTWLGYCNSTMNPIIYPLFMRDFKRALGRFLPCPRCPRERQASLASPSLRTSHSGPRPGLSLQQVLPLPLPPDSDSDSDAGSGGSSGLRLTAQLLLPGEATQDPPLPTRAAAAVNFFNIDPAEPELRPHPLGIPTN

h5-ht5A = h5-ht5A (Homo sapiens, UniProt P47898); experiment: Competition radioligand binding; conditions: for Ki: 0.99 nM [3H]LSD, mean ± S.E.M.
h5-ht5A, sequence (P47898 whole entry): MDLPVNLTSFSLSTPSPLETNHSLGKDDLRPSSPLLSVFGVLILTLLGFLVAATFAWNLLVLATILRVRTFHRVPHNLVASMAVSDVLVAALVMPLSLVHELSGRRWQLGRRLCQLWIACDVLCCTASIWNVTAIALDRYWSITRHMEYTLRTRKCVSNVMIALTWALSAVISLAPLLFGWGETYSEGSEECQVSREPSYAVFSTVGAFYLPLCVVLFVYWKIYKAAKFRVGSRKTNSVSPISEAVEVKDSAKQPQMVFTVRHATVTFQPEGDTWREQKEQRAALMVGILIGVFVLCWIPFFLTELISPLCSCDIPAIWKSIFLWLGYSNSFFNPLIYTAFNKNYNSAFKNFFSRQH

r5-HT2C = biological target: T3, r5-HT2C (Rattus norvegicus, UniProt P08909); experiment: Competition radioligand binding; conditions: 0.5 nM [3H]mesulergine; mean ± S.E.M.
T3 sequence (P08909 33-460): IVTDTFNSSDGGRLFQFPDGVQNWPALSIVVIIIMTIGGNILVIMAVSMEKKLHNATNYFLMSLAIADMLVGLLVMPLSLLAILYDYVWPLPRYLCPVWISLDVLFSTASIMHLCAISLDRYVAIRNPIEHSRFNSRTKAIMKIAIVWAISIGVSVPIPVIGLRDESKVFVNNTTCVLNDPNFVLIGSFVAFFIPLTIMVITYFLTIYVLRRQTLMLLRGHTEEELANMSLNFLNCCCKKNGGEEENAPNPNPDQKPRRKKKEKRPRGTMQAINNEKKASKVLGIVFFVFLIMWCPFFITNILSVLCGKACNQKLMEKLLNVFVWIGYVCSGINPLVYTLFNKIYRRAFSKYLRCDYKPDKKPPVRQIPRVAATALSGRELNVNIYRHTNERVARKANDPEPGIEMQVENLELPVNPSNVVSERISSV

h5-HT2B = h5-HT2B (Homo sapiens, UniProt P41595); experiment: Competition radioligand binding; conditions: 1.0 nM [3H]LSD; mean ± S.E.M.
h5-HT2B, sequence (P41595 whole entry): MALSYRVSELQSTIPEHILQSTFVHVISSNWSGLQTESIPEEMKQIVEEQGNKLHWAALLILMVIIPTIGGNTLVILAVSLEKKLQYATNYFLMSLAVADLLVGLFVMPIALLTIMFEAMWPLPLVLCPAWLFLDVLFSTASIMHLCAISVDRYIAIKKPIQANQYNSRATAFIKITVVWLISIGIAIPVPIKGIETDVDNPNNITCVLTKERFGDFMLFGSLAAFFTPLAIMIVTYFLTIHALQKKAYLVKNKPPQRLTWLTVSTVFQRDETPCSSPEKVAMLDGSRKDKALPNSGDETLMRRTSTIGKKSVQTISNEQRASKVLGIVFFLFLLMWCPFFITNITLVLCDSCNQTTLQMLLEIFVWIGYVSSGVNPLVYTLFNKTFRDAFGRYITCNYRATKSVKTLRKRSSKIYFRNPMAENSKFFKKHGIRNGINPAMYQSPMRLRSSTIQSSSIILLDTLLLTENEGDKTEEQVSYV

[3] = Disposition: plasma and brain concentrations in mice; format: in vivo, mouse; conditions: for Plasma concentration: 30 min
How it was run: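 Male 5-HT7−/− and 5-HT7+/+ sibling mice, 10–12 weeks old, got test compound i.p. (10 or 30 mg·kg−1). It was dissolved in ethanol at 10× and diluted in saline just before injection. At 30 min mice were killed by isoflurane overdose; […] and brain were stored at −80 °C. Parent and metabolite were measured in plasma and water brain homogenate (1 g·10 mL−1) by RP-HPLC-UV at 230 nm with internal standard. LLOQ 50 ng·mL−1 or g−1. Ratios on molar basis; 5 mice/group.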

h5-HT7 = h5-HT7 (Homo sapiens, UniProt P34969); experiment: Competition radioligand binding
h5-HT7, sequence (P34969 whole entry): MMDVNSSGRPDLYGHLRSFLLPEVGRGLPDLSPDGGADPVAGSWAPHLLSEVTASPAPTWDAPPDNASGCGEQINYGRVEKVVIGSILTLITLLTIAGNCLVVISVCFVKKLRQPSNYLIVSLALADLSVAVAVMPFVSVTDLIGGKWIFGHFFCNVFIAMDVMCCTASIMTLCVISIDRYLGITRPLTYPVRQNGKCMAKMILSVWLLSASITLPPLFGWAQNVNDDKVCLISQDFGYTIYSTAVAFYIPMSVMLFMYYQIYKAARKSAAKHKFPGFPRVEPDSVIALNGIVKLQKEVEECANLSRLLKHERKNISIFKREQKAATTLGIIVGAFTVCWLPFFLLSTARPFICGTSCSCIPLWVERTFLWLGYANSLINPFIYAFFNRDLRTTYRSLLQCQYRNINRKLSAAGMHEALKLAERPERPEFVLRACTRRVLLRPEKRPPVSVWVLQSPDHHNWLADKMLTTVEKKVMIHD

[4] = cited from earlier work
[5] = 0.5 nM [3H]8-OH-DPAT, mean ± S.E.M.
[6] = 3, 10, and 30 mg/kg i.p., wild-type mice

Q: Which results are given for `CCCN(CCC)C1CCc2cccc(O)c2C1` (centres unmarked) [8-OH-DPAT, 8-hydroxy-N,N-dipropylaminotetraline]?
A: Ki [1]: 467 nM; Ki (human cloned 5-HT1A): 3.8 nM

Q: Which Ki (h5-HT1A; [5]) does the source give for `N#Cc1ccc(CNC(=O)CCCCCN2CCN(c3ccccc3-c3ccccc3)CC2)cc1` [LP-211, N-(4-cyanophenylmethyl)-4-(2-diphenyl)-1-piperazinehexanamide] here?
A: The Ki was 379 ± 118 nM.

Q: What about the “effect on body temperature” value (5-HT7^−/− mice; 3 mg/kg i.p.) of the same compound?
A: Its value is “did not alter body temperature”.

Q: What about the “effect on body temperature” value (5-HT7^−/− mice; 10 mg/kg i.p.) of the same compound?
A: The value was “but not in 5-HT7^−/− mice”.

Q: And the “effect on body temperature” value (5-HT7^−/− mice; 30 mg/kg i.p.)?
A: Its value is “significant, but less pronounced, effect on peak change”.

Q: And the “binding at 5-HT1E receptors” value (h5-ht1E)?
A: Its value is “did not significantly bind”.

Q: What about the Ki (h5-ht1E) of the same compound?
A: The Ki was over 10000 nM.

Q: And the “effect on body temperature” value (5-HT7^+/+ mice; 3 mg/kg i.p., 5-HT7+/+ mice)?
A: Its value is “did not alter body temperature”.

Q: What about the “effect on body temperature” value (5-HT7^+/+ mice; 10 mg/kg i.p., 5-HT7+/+ mice) of the same compound?
A: Its value is “had a peak effect”.

Q: And the “effect on body temperature” value (5-HT7^+/+ mice; 30 mg/kg i.p., 5-HT7+/+ mice, peak change and overall change)?
A: Its value is “significant effect”.

Q: What about the “effect on body temperature” value (5-HT7^+/+ mice; [6]) of the same compound?
A: The value was “dose-dependently reduced body temperature”.

Q: And the “time of peak effect on body temperature after the injection” value (5-HT7^+/+ mice; [6])?
A: Its value is 15 to 30 min.

Q: What about the Ki (h5-HT2A) of the same compound?
A: Its Ki is 626 ± 141 nM.

Q: And the “visible adverse effects apart from the hypothermia” value (mice)?
A: The value was “did not induce any visible adverse effects”.

Q: And the Ki (h5-HT1B)?
A: The Ki was 215 ± 10 nM.

Q: What about the “binding at 5-HT3 receptors” value (h5-HT3) of the same compound?
A: Its value is “did not significantly bind”.

Q: And the Ki (h5-HT3)?
A: The Ki was over 10000 nM.

Q: What about the Ki (hSERT) of the same compound?
A: The Ki was 812 ± 156 nM.

Q: What about the Ki (h5-HT1D) of the same compound?
A: The Ki was 394 ± 74 nM.

Q: And the Ki [2]?
A: Its Ki is 0.58 nM.

Q: And the Ki (h5-HT6)?
A: The Ki was 1570 ± 193 nM.

Q: And the Ki (h5-ht5A)?
A: Its Ki is 178 ± 26 nM.

Q: What about the Ki (r5-HT2C) of the same compound?
A: Its Ki is 91 ± 9 nM.

Q: And the Ki (h5-HT2B)?
A: Its Ki is 67 ± 10 nM.

Q: What about the Plasma concentration ([3]; LP-211 10 mg/kg i.p., 5-HT7-/- mice) of the same compound?
A: The Plasma concentration was […].

Q: And the Plasma concentration ([3]; LP-211 30 mg/kg i.p., 5-HT7+/+ mice)?
A: Its Plasma concentration is […].

Q: Which Ki (h5-HT1A) does the source give for `CC[C@@H](CO)NC(=O)[C@@H]1C=C2c3cccc4c3c(cn4C)C[C@H]2N(C)C1` [Methysergide, reference compound] here?
A: The Ki was 38 nM.

Q: For `c1ccc(-c2ccccc2N2CCNCC2)cc1` [RA-7, 1-(2-diphenyl)piperazine], which Ki (h5-HT1A; [5]) is on record?
A: Its Ki is 99 ± 22 nM.

Q: What about the “selectivity for 5-HT7 over 5-HT1A” value (h5-HT1A; from Ki values) of the same compound?
A: The value was 71 fold.

Q: And the Ki (h5-ht1E)?
A: Its Ki is over 10000 nM.

Q: And the Ki (h5-HT7; 1.1 nM [3H]LSD, mean ± S.E.M.)?
A: Its Ki is 1.4 ± 0.2 nM.

Q: What about the “Ki at human 5-HT7 lower than the corresponding value for the parent compound” value (h5-HT7; RA-7 vs LP-211) of the same compound?
A: Its value is “approximately 10 fold”.

Q: And the “selectivity for 5-HT7 over a range of 5-HT receptor subtypes and SERT” value (h5-HT7; from Ki values)?
A: The value was over 54 fold.

Q: What about the “effect on body temperature” value (5-HT7^+/+ mice; 3 mg/kg i.p., genotype not given) of the same compound?
A: The value was “slight but significant hyperthermic effect”.

Q: And the “effect on body temperature” value (5-HT7^+/+ mice; 10 mg/kg i.p., 5-HT7+/+ mice)?
A: The value was “induced hypothermia to small degree that reached significance for overall change”.

Q: And the Ki (h5-HT2A)?
A: Its Ki is 1190 ± 288 nM.

Q: What about the “visible adverse effects apart from the hypothermia” value (mice) of the same compound?
A: Its value is “did not induce any visible adverse effects”.

Q: And the Ki (h5-HT1B)?
A: Its Ki is 1020 ± 121 nM.

Q: And the Ki (h5-HT3)?
A: Its Ki is 228 ± 34 nM.

Q: And the Ki (hSERT)?
A: Its Ki is 439 ± 41 nM.

Q: What about the Ki (h5-HT1D) of the same compound?
A: Its Ki is 302 ± 39 nM.

Q: And the Ki (h5-HT6)?
A: Its Ki is 596 ± 70 nM.

Q: What about the “mean metabolite-to-parent compound ratio in mouse brain, molar basis” value [4] of the same compound?
A: Its value is “about 2”.

Q: What about the Ki (h5-ht5A) of the same compound?
A: Its Ki is 76 ± 14 nM.

Q: And the “selectivity for 5-HT7 over 5-HT5A” value (h5-ht5A; from Ki values)?
A: The value was 54 fold.

Q: And the Ki (r5-HT2C)?
A: Its Ki is 171 ± 14 nM.

Q: What about the Ki (h5-HT2B) of the same compound?
A: Its Ki is 178 ± 19 nM.

Q: What about the “metabolite in plasma and brain” value ([3]; 30 min after the lowest dose of LP-211, 5-HT7-/- and 5-HT7+/+ mice) of the same compound?
A: Its value is “undetectable”.

Q: For `CC1CCN(CC[C@H]2CCCN2S(=O)(=O)c2cccc(O)c2)CC1` [SB-269970, (2R)-1-[(3-hydroxyphenyl)sulfonyl]-2-[2-(4-methyl-1-piperidinyl)ethyl]pyrrolidine, reference compound], which “effect of the antagonist itself on body temperature” value (5-HT7^+/+ mice; 10 mg/kg i.p., genotype not given) is on record?
A: The value was “no effect on body temperature”.

Q: And the “antagonism of the effect of LP-211 (30 mg/kg) on body temperature” value (5-HT7^+/+ mice; antagonist 10 mg/kg i.p., 30 min prior to LP-211)?
A: The value was “blocked the effect of LP-211”.

Q: What about the “reversal of the LP-211 effect in guinea pig ileum” value (5-HT7 receptor) of the same compound?
A: Its value is “reversed”.
